We go through eleven compounds from ChEMBL document CHEMBL1124378, “Synthesis and pharmacological evaluation of a series of 4-piperazinylpyrazolo[3,4-b]- and -[4,3-b][1,5]benzodiazepines as potential anxiolytics” (J Med Chem, 1989).

pIC50: −log10 of the molar value. Some results are limits rather than exact numbers.

Test [1] relates to Mus musculus. The test is described as follows: Dose below which no catalepsy was observed at any time period (following p.o. dosing). Format: functional. In outline:
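CFW mice (21-23 g), three per group, dosed orally in water or 0.5% carboxymethylcellulose. Checked at 0.25, 2.5 and 5.0 h for holding one hind limb on a 2-cm rubber bung and staying on a vertical grid, judged against a control by a trained observer.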

Test [2] concerns Mus musculus. The test is described as follows: Compound administered perorally was evaluated for the hypothermia (rectal temperature) in mice. The format is functional. In outline:
(§1)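 Groups of three CFW mice (21-23 g) received oral compound in water or 0.5% carboxymethylcellulose. Rectal temperature was taken at 0.25, 2.5 and 5.0 h. Mean change from the group's initial mean was summed over the three times. Hypothermia scored if the summed reduction was >4 °C.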

Test [3] has as its target Muscarinic acetylcholine receptor. The test is described as follows: Inhibition of [3H]QNB binding to muscarinic cholinergic receptor from male Olac rat brain.
Test [4] has as its system Rattus norvegicus. The test is described as follows: Rotarod response in rat to assess muscular incoordination (following p.o. dosing). Format: functional. In outline: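 Male Olac-Wistar rats (140-150 g), five per group, fed ad libitum, dosed orally. Tested 1 and 2 h later on a horizontal rod (2 rpm, 32 mm diameter), maximum 30 s. Mean time compared with vehicle controls by Mann-Whitney U test, significant at p < 0.05.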

The subject of test [5] is Rattus norvegicus. The test is described as follows: Compound administered perorally was evaluated for the conditioned avoidance response in rats. The format is functional. The method in brief:
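Olac-Wistar rats (120-130 g) trained to cross a shuttle box on a 5-s buzzer, with mild shock if no response within 1 s after it ends. Only high-responders used. Groups of five were dosed orally in water or 0.5% carboxymethylcellulose 1 h 50 min before testing. After 10-min habituation they were tested 20 min. Blockade = shocks as % of stimuli presented.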

Test [6] is filed under the species Rattus norvegicus. Briefly: compound behavior in rat. Format: functional. On the set-up: unit not given here. In outline:
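Olac-Wistar rats (180-190 g), eight per group, dosed orally, front paws placed on a 1.5-cm rod 7 cm above the table. Tested at 0.5, 1, 1.5, 2, 3, 4 and 5 h, up to 20 min hold. Each animal's maximum score (0-5 by time held) was summed, giving a group maximum of 40.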

For test [7], the target named is D(2) dopamine receptor (Bos taurus) (UniProt P20288). Briefly: Inhibition of [3H]spiperone binding to dopamine receptor D2 from calf caudate.
In test [8] the test system is Mus musculus. Briefly: Compound administered perorally was evaluated for the hypothermia (rectal temperature ) in mice. Format: functional. In outline:
as §1

The target in test [9] is Muscarinic acetylcholine receptor. Briefly: Compound was evaluated for the inhibition of [3H]QNB binding to Muscarinic acetylcholine receptor from male Olac rat brain.
Test [10] deals with D(2) dopamine receptor (Bos taurus) (UniProt P20288). Briefly: Inhibition of [3H]spiperone binding to Dopamine receptor D2 from calf caudate.

In general, IC50 refers to the concentration that inhibits the measured activity by half. The pIC50 is the negative decadic logarithm of the IC50, by convention in mol/L. Take `CN1CCN(C2=Nc3ccc(F)cc3Nc3nn(C)cc32)CC1`: the results for the EDmin in the test with Mus musculus [1] and in the test with Mus musculus [2] were 100 mg/kg and 1.6 mg/kg, respectively. The compound further came in with an IC50 in test [3] of 43 µM. The figures for the ED in the test on Rattus norvegicus [4] and in the test on Rattus norvegicus [5] were more than 40 mg/kg and more than 20 mg/kg, respectively. Also, the Activity in the test filed under Rattus norvegicus [6] is more than 50. The compound also had a pIC50 in test [7] of 5.59.

As to `CCCCCCn1cc2c(n1)Nc1ccc(F)cc1N=C2N1CCN(C)CC1.Cl`, the results for the EDmin in the test with Mus musculus [1] and with Mus musculus [2] were more than 400 mg/kg and 100 mg/kg, respectively. For the same compound, in test [3], the IC50 was found to be 18 µM. In addition, the ED in the test on Rattus norvegicus [4] and in the test on Rattus norvegicus [5] was more than 50 mg/kg in each case. This compound gave an Activity in the test filed under Rattus norvegicus [6] of more than 50. Besides, in [7], the pIC50 is 6.15.

With `CN1CCN(C2=Nc3cc(F)ccc3Nc3nn(Cc4ccccc4)cc32)CC1`, the EDmin was more than 400 mg/kg in the test with Mus musculus [1] and 100 mg/kg with Mus musculus [2]. The same compound returned an IC50 in test [3] of more than 100 µM. In addition, the ED with Rattus norvegicus [4] is more than 50 mg/kg; with Rattus norvegicus [5], 50 mg/kg. In addition, the pIC50 in test [7] was 6.40.

In the case of `CCn1cc2c(n1)Nc1ccc(F)cc1N=C2N1CCN(C)CC1`, the EDmin is more than 400 mg/kg in the test with Mus musculus [1] and 6 mg/kg in the test on Mus musculus [2]. The IC50 in [3] worked out at 14 µM. The ED was more than 40 mg/kg with Rattus norvegicus [4] and 50 mg/kg in the test on Rattus norvegicus [5]. Further, the Activity in the test listed under Rattus norvegicus [6] was found to be 50. Besides, in test [7], the pIC50 was 5.48.

As to `Cc1c2c(nn1C)Nc1ccc(F)cc1N=C2N1CCN(C)CC1`, the results for the EDmin with Mus musculus [1] and in the test on Mus musculus [2] were 200 mg/kg and 25 mg/kg, respectively. For the same compound, in [3], the IC50 was 3.2 µM. Besides, the ED in the test on Rattus norvegicus [4] and in the test with Rattus norvegicus [5] was more than 50 mg/kg each time. Moreover, the Activity in the test filed under Rattus norvegicus [6] is 50. Moreover, in test [7], the pIC50 is 4.01.

For `Cc1cc2c(s1)Nc1ccc(F)cc1N=C2N1CCN(C)CC1` [FLUMEZAPINE], the EDmin came out at 6.25 mg/kg in the test with Mus musculus [1] and 1.6 mg/kg with Mus musculus [2]. For the same compound, the values for the ED with Rattus norvegicus [4] and with Rattus norvegicus [5] were 10 mg/kg and 5 mg/kg, respectively. In addition, the Activity in the test listed under Rattus norvegicus [6] is 20.

For the compound `Cn1cc2c(n1)Nc1ccc(F)cc1N=C2N1CCNCC1`, the EDmin in the test with Mus musculus [1] was more than 400 mg/kg; in the test on Mus musculus [8], 200 mg/kg. The compound further registered an IC50 in test [9] of more than 10 µM. Further, the ED with Rattus norvegicus [4] and with Rattus norvegicus [5] was more than 50 mg/kg throughout. This compound gave a pIC50 in test [10] of 5.28.

On to `CCCCCCCCCCn1cc2c(n1)Nc1ccc(Cl)cc1N=C2N1CCN(C)CC1`, for which the EDmin in the test with Mus musculus [1] and in the test with Mus musculus [8] was more than 400 mg/kg in each case. Further, in test [9], the IC50 is more than 10 µM. In addition, the ED in the test with Rattus norvegicus [4] and in the test with Rattus norvegicus [5] was more than 50 mg/kg each time. Besides, the negative-log IC50 (pIC50) in [10] is 5.60.

As to `CCn1cc2c(n1)Nc1ccc(Cl)cc1N=C2N1CCN(C)CC1`, the EDmin with Mus musculus [1] is more than 400 mg/kg; with Mus musculus [2], 6.25 mg/kg. For the same compound, the IC50 in test [3] was more than 1 µM. The ED in the test with Rattus norvegicus [4] was 20 mg/kg; in the test on Rattus norvegicus [5], more than 15 mg/kg. Besides, the pIC50 in test [7] is 6.47.

Regarding `CN1CCN(C2=Nc3cc(Cl)c(Cl)cc3Nc3nn(C)cc32)CC1`, the EDmin in the test on Mus musculus [1] is 50 mg/kg; with Mus musculus [8], 25 mg/kg. The IC50 in [9] was more than 1 µM. In addition, the results for the ED in the test on Rattus norvegicus [4] and in the test on Rattus norvegicus [5] were more than 50 mg/kg and more than 20 mg/kg, respectively. In [10], the pIC50 was less than 5.00.

With `CN1CCN(C2=Nc3cc(F)c(F)cc3Nc3nn(C)cc32)CC1`, the EDmin is more than 200 mg/kg in the test with Mus musculus [1] and 25 mg/kg with Mus musculus [2]. Also, the IC50 in test [3] is 21 µM. The results for the ED with Rattus norvegicus [4] and in the test with Rattus norvegicus [5] were more than 50 mg/kg and 50 mg/kg, respectively. In [7], this compound showed a pIC50 of 6.12.
